Test [1] has as its system Human alphaherpesvirus 2. Description: In vitro antiviral activity against Herpes simplex virus -2 strain MS was evaluated in african green monkey kidney. The class given is functional.
Test [2] deals with Human respirovirus 3. Description: Antiviral activity against Para influenza virus type 3 strain C243 was evaluated in african green monkey kidney. The class given is functional.
For test [3], the system named is L1210. Description: In vitro antitumor activity against L1210 cell line in mice. The class given is functional, Mus musculus. The essentials:
(§1)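 Cells at 1 × 10⁶ cells/mL were incubated with filter-sterilized compound in growth medium, in duplicate, at log concentrations from 1 × 10⁻⁹ to 1 × 10⁻⁴ M. After 48 h at 37 °C, Coulter counts were taken and growth was expressed as a percentage of untreated controls. ID₅₀ is the concentration giving 50% growth inhibition.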

Test [4] concerns Human alphaherpesvirus 2. Kind of test: Antiviral activity against Herpes simplex virus -2 strain MS was evaluated in african green monkey kidney. The class given is functional.
Test [5] deals with Human alphaherpesvirus 1. Kind of test: In vitro antiviral activity against Herpes simplex virus -1 strain KOS was evaluated in african green monkey kidney. The class given is functional.
Test [6] relates to P388. Kind of test: In vitro antitumor activity against P388 cell line in mice. The class given is functional, Mus musculus. The method, boiled down:
as §1

Test [7] concerns Human respirovirus 3. Description: In vitro antiviral activity against Para influenza virus type 3 strain C243 was evaluated in african green monkey kidney. The class given is functional.
Test [8] relates to Vaccinia virus. Kind of test: Antiviral activity against Vaccinia virus strain Elstree was evaluated in african green monkey kidney. The class given is functional, Orthopoxvirus vaccinia.
The test system of test [9] is Vaccinia virus. Description: In vitro antiviral activity against Vaccinia virus strain Elstree was evaluated in african green monkey kidney. The class given is functional, Orthopoxvirus vaccinia.
The test system of test [10] is Human alphaherpesvirus 1. Description: Antiviral activity against Herpes simplex virus -1 strain KOS was evaluated in african green monkey kidney. The class given is functional.
The test system of test [11] is Human alphaherpesvirus 1. Description: Antiviral activity against Herpes simplex virus -1 strain MS was evaluated in african green monkey kidney. The class given is functional.
Test [12] has as its system Vesicular stomatitis virus. Kind of test: Antiviral activity against Vesicular stomatitis virus strain indiana was evaluated in african green monkey kidney. The class given is functional. The essentials:
(§2)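 Confluent Vero monolayers (4 × 10⁴ cells/well, EMEM with 10% heat-inactivated newborn bovine serum, 24 h at 37 °C, 5% CO₂) were infected per well with Cox B1 200, Reo 3 470 or VSV 2 TCID₅₀ units. After 30 min adsorption, compound was added at seven 0.5-log steps, final 5 × 10⁻⁶ to 5 × 10⁻³ M, in duplicate wells. CPE was scored microscopically 0–4 at 72 h to give VR, and ED₅₀ was checked on crystal-violet-stained plates.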

The subject of test [13] is L1210. Kind of test: In vitro antitumor activity against L1210 cell line in mice; B indicates inactive at 10e-1 mmol/L. As to conditions: Mus musculus. The class given is functional, cell-based. The essentials: as §1
Test [14] relates to Mammalian orthoreovirus 3. Description: In vitro antiviral activity against Reovirus type 3 strain Abney was evaluated in african green monkey kidney. The class given is functional. The method, boiled down: as §2
Test [15] relates to P388. Kind of test: In vitro antitumor activity against P388 cell line in mice; B indicates inactive at 10e-1 mmol/L. The note with it: Mus musculus. The class given is functional, cell-based. The essentials: as §1
Test [16] concerns Coxsackievirus B1. Kind of test: Antiviral activity against Coxsackie B1 strain HA 201468 was evaluated in african green monkey kidney. The class given is functional. The essentials: as §2
Test [17] relates to Coxsackievirus B1. Kind of test: In vitro antiviral activity against Coxsackie B1 strain HA 201468 was evaluated in african green monkey kidney. The class given is functional. The method, boiled down:
as §2

The subject of test [18] is Mammalian orthoreovirus 3. Description: Antiviral activity against Reovirus type 3 strain Abney was evaluated in african green monkey kidney. The class given is functional. The method, boiled down:
as §2

Test [19] concerns Vesicular stomatitis virus. Description: In vitro antiviral activity against Vesicular stomatitis virus strain indiana was evaluated in african green monkey kidney. The class given is functional. The method, boiled down: as §2
Test [20] has as its system Vero. Kind of test: In vitro cytotoxicity against Vero cells. The class given is functional, Chlorocebus sabaeus.

Values joined by “and” are separate entries in the source; they are usually repeats but may differ in a detail not shown here. Equal values may be shown once. Active and inactive are the calls of the source. The rule behind the calls is not given here. Some results are limits rather than exact numbers.

In the case of `Cl.Nc1nc(=O)n([C@@H]2O[C@H](CO)[C@@H](O)[C@H]2O)cc1F`, the Virus rating in test [1] is recorded as 2.1; in [5] it was 1; in [7] it was 0.8; in test [9], 1.3. Moreover, the ED50 in test [2] is 0.13 mM; in [4] it was less than 0.0005 mM; in test [8] it was 5e-05 µM; in [10], 0.02 mM. Moreover, the ID50 worked out at 2.6 µM in test [3] and 3 µM in test [6].
With `Nc1nc(=O)n([C@@H]2O[C@H](COP(=O)(O)O)[C@@H](O)[C@H]2O)cc1F`, the Virus rating in [1] is given as 2; in test [5], 1.2; in [7], 1; in test [9], 1.4. In addition, the ED50 in [2] is 0.02 mM; in [4], less than 0.0005 mM; in test [11], 0.02 mM; in [8], 9e-05 µM. The ID50 in [3] was determined as 3.4 µM; in [6], 3.1 µM.
Turning to `N.Nc1nc(=O)n([C@@H]2O[C@@H]3CO[PH](O)(O)O[C@H]3[C@H]2O)cc1Cl`, the ED50 was greater than 5 mM in test [12]; greater than 5 mM in test [2]; greater than 5 mM in [4]; greater than 5 mM in test [16]; greater than 5000 µM in test [8]; greater than 5 mM in test [18]. In test [10], this compound yielded an ED50 greater than 5 mM. The Virus rating in test [1] is recorded as 0.1; in [14], 0; in test [5], 0; in test [17], 0; in test [7], 0; in [19], 0. For the same compound, the Virus rating in test [9] amounted to 0. Moreover, the ID50 entry in test [13] and in test [15] was “inactive” each time. In test [20], this compound showed a Cytotoxicity of 5 mM.
As for `N.Nc1nc(=O)n([C@@H]2O[C@@H]3CO[PH](O)(O)O[C@H]3[C@H]2O)cc1Br`, the ED50 in test [12] was greater than 5 mM; in [2], greater than 5 mM; in [4], 5 mM; in test [16], greater than 5 mM; in test [8], 5000 µM; in test [18], greater than 5 mM. In test [10], this compound registered an ED50 greater than 5 mM. The Virus rating in test [1] is on record as 0.2; in [14], 0; in test [5], 0.1; in test [17], 0; in test [7], 0; in [19], 0. The Virus rating in test [9] is listed as 0.1. For the same compound, the ID50 entry in [13] and in [15] was “inactive” throughout. In addition, the Cytotoxicity in test [20] was 2 mM l-1 and 5 mM l-1.
Consider `N.Nc1nc(=O)n([C@@H]2O[C@@H]3CO[PH](O)(O)O[C@H]3[C@H]2O)cc1I`, for which the ED50 is greater than 5 mM in test [12]; greater than 5 mM in [2]; greater than 5 mM in [4]; greater than 5 mM in test [16]; greater than 5000 µM in [8]; greater than 5 mM in test [18]. In test [10], the ED50 was greater than 5 mM. In addition, the Virus rating in test [1] is recorded as 0; in [14] it was 0; in test [5] it was 0; in test [17], 0; in [7], 0; in [19], 0.2. The compound also came in with a Virus rating in test [9] of 0. Also, the ID50 result in test [13] and in [15] was “inactive” in each case. In addition, the Cytotoxicity in test [20] is 2 mM l-1 and 5 mM l-1.
As for `Nc1ccn([C@@H]2O[C@H](CO)[C@@H](O)[C@@H]2O)c(=O)n1` [CYTARABINE], the Virus rating in test [1] was found to be 2.7; in test [5], 2.7; in test [7], 0; in test [9] it was 2.8. For the same compound, the ED50 in [2] was greater than 0.5 mM; in [4] it was 0.0011 mM; in test [8] it was 0.34 µM; in test [10], 0.00034 mM. The ID50 in [3] amounted to 2.5 µM; in [6], 1.2 µM. In [20], the Cytotoxicity amounted to 0.0005 mM.
On to `N.Nc1nc(=O)n([C@@H]2O[C@@H]3CO[PH](O)(O)O[C@H]3[C@H]2O)cc1F`, for which the ED50 in [12] was 5 mM; in [2], greater than 5 mM; in test [4] it was 0.092 mM; in [16], greater than 5 mM; in [8], 290 µM; in test [18], greater than 5 mM. This compound registered an ED50 in test [10] of 0.22 mM. Besides, the Virus rating came to 0.9 in [1]; 0 in test [14]; 0.6 in test [5]; 0 in [17]; 0.1 in test [7]; 0.2 in test [19]. The same compound showed a Virus rating in test [9] of 0.6. Besides, the ID50 in test [3] and in [6] was 0.31 µM in each case. Moreover, the Cytotoxicity in [20] was 0.2 mM l-1 and 0.5 mM l-1.
For `Nc1nc(=O)[nH]cc1F` [FLUCYTOSINE], the Virus rating in [1] was 0.5; in test [5] it was 0; in test [7], 0.4; in [9], 0. The ID50 result in test [13] and in [15] was “inactive” each time. Also, the ED50 was greater than 5 mM in test [2], greater than 5 mM in test [4], greater than 5000 µM in test [8] and greater than 5 mM in test [10]. The same compound had a Cytotoxicity in test [20] of 5 mM.

The record behind these values is ChEMBL document CHEMBL1122970, “Synthesis and antitumor and antiviral activities of a series of 1-beta-D-ribofuranosyl-5-halocytosine (5-halocytidine) cyclic 3',5'-monophosphates” (1985).
